Source: ChEMBL document CHEMBL1131324 (J Med Chem, 1998)
pKi: −log10 of the molar value.

Legend:
[1] = biological target: 5-hydroxytryptamine receptor 1D (Homo sapiens, UniProt P28221); assay: Binding affinity for human 5-hydroxytryptamine 1D receptor
[2] = biological target: T1, 5-hydroxytryptamine receptor 1B (Homo sapiens, UniProt P28222); assay: Effect of compound on [35S]GTP-gamma-S, radioligand binding CHO cells expressing human 5-hydroxytryptamine 1B receptor; assay type: functional, cell-based
[3] = biological target: T1, 5-hydroxytryptamine receptor 1B; assay: Binding affinity for human 5-hydroxytryptamine 1B receptor
[4] = biological target: 5-hydroxytryptamine receptor 2A (Homo sapiens, UniProt P28223); assay: Binding affinity for human 5-hydroxytryptamine 2A receptor
How it was run: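 Human cloned receptor expressed in HEK 293 cells; displacement of [³H]ketanserin in 50 mM Tris-HCl (pH 7.7 at 25 °C). Test compound over a concentration range, 30-45 min at 37 °C; filtration with ice-cold buffer wash, bound label by scintillation counting; pKi reported as mean (SEM, n) or individual values where n = 2.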

[5] = species on record: Cavia porcellus; assay: Mean maximum temperature drop on SK & F 99101H (-1.73(0.17)) -induced Hypothermia at 4 hr postdose treatment(** p< 0.01 vs SK & F 99101H controls).; assay type: functional
How it was run: (§1)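 Male Dunkin-Hartley guinea pigs, n = 6/group. Compound given 5.0 mg/kg po, then SK&F 99101H 30 mg/kg ip at 2, 4, 8 or 24 h postdose; 8 and 24 h data come from a second independent experiment. Rectal temperature measured by probe 4–5 cm deep. Mean maximum temperature drop, also expressed as % of SK&F 99101H controls.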

[6] = biological target: Alpha-1B adrenergic receptor (Rattus norvegicus, UniProt P15823); assay: Compound was tested for binding affinity against Alpha-1B adrenergic receptor (rat liver, [3H] prazosin)
How it was run: (§2)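 Radioligand competition run to literature procedures, giving pKi. Receptor preparation incubated with radioligand and a range of test concentrations for 30–45 min at 37 °C. Rapid filtration, ice-cold buffer wash, dried filters scintillation-counted. Mean ± SEM, or individual values where n = 2.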

[7] = biological target: T2, Serotonin 1 receptors; 5-HT1B & 5-HT1D (Homo sapiens) (UniProt P28222+P28221); settings: Cavia porcellus; 1.0 mg/kg
[8] = species on record: Cavia porcellus; assay: Effect on SK & F 99101H (-2.60(1.37) -induced Hypothermia at 24 hr postdose treatment in guinea pig(** p< 0.01 vs SK & F 99101H controls).; assay type: functional; how it was run: as §1
[9] = biological target: T2, Serotonin 1 receptors; 5-HT1B & 5-HT1D (Homo sapiens); settings: Cavia porcellus
[10] = biological target: T2, Serotonin 1 receptors; 5-HT1B & 5-HT1D (Homo sapiens); settings: Cavia porcellus; 10.0 mg/kg
[11] = biological target: T2, Serotonin 1 receptors; 5-HT1B & 5-HT1D (Homo sapiens); settings: Cavia porcellus; remark: listed apart in the source
[12] = biological target: T2, Serotonin 1 receptors; 5-HT1B & 5-HT1D (Homo sapiens); settings: Cavia porcellus; remark: listed apart in the source
[13] = test system: Cavia porcellus; assay: Body temperature drop at 2.2 mg/kg po dosage in Guinea pig.; assay type: functional
[14] = biological target: T2, Serotonin 1 receptors; 5-HT1B & 5-HT1D (Homo sapiens); settings: Cavia porcellus; remark: listed apart in the source
[15] = species on record: Cavia porcellus; assay: Compound was tested for % of SK & F 99101H controls on induced Hypothermia at 2 hr postdose.; assay type: functional; how it was run: as §1
[16] = test system: Cavia porcellus; assay: Body temperature drop at 10 mg/kg po dosage in Guinea pig.; assay type: functional
[17] = species on record: Cavia porcellus; assay: Mean maximum temperature drop on SK & F 99101H (-1.72(0.09)) -induced Hypothermia at 2 hr postdose treatment(**p< 0.01 vs SK & F 99101H controls).; assay type: functional; how it was run: as §1
[18] = biological target: Muscarinic acetylcholine receptor M1 (Homo sapiens, UniProt P11229); assay: Compound was tested for binding affinity against human cloned Muscarinic acetylcholine receptor M1; how it was run: as §2
[19] = test system: Cavia porcellus; assay: Body temperature drop at 4.6 mg/kg po dosage in Guinea pig.; assay type: functional
[20] = biological target: 5-hydroxytryptamine receptor 1F (Homo sapiens, UniProt P30939); assay: Compound was tested for binding affinity against human 5-hydroxytryptamine 1F receptor
How it was run: (§3)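 Competition binding giving pKi. Human cloned 5-HT1A in HEK 293 cells vs [3H]-8-OH-DPAT; human 5-HT1E and 5-HT1F in CHO cells vs [3H]-5-HT. Radioligand with a concentration range of test compound, 30–45 min at 37 °C. Rapid filtration, ice-cold buffer wash, scintillation counting. Mean ± SEM, or individual values where n = 2.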

[21] = species on record: Cavia porcellus; assay: Compound was tested for % of SK & F 99101H controls on induced Hypothermia at 8 hr postdose treatment.; assay type: functional; how it was run: as §1
[22] = biological target: 5-hydroxytryptamine receptor 1A (Homo sapiens, UniProt P08908); assay: Compound was tested for binding affinity against human 5-hydroxytryptamine 1A receptor; how it was run: as §3
[23] = biological target: Beta-1 adrenergic receptor (Homo sapiens, UniProt P08588); assay: Compound was tested for binding affinity against human cloned Beta-1 adrenergic receptor; how it was run: as §2
[24] = biological target: 5-hydroxytryptamine receptor 1E (Homo sapiens, UniProt P28566); assay: Compound was tested for binding affinity against human 5-hydroxytryptamine 1E receptor; how it was run: as §3
[25] = biological target: Histamine H1 receptor (Cavia porcellus, UniProt P31389); assay: Compound was tested for binding affinity against Histamine H1 receptor.; how it was run: as §2
[26] = biological target: T2, Serotonin 1 receptors; 5-HT1B & 5-HT1D (Homo sapiens); settings: Cavia porcellus; 0.3 mg/kg
[27] = biological target: Serotonin 4 (5-HT4) receptor (Sus scrofa, UniProt Q6Q253); assay: Compound was tested for binding affinity against piglet hippocampus 5-hydroxytryptamine 4 receptor; assay type: tissue-based
How it was run: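 pKi from displacement of [125I]SB-207710 in piglet hippocampus. Radioligand and a range of test concentrations incubated 30–45 min at 37 °C, then rapidly filtered, washed with ice-cold buffer and counted by scintillation.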

[28] = test system: Cavia porcellus; assay: Body temperature drop at 22 mg/kg po dosage in Guinea pig; assay type: functional
[29] = biological target: Alpha-2B adrenergic receptor (Mus musculus, UniProt P30545); assay: Compound was tested for binding affinity against Alpha-2B adrenergic receptor (NG 108-15 cells) using [3H]RX-821002) as radioligand; assay type: cell-based; how it was run: as §2
[30] = biological target: Histamine H2 receptor (Cavia porcellus, UniProt P47747); assay: Compound was tested for binding affinity towards Histamine H2 receptor; how it was run: as §2
[31] = species on record: Cavia porcellus; assay: Mean maximum temperature drop on SK & F 99101H (-2.23(0.13)) -induced Hypothermia at 8 hr postdose treatment(** p< 0.01 vs SK & F 99101H controls).; assay type: functional; how it was run: as §1
[32] = biological target: D(3) dopamine receptor (Homo sapiens, UniProt P35462); assay: Compound was tested for binding affinity against human cloned Dopamine receptor D3
How it was run: (§4)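 Human D2 or D3 receptors expressed in CHO cells, displacement of [3H]spiperone, giving pKi. Incubated 30–45 min at 37 °C with a range of test concentrations. Filtered, washed with ice-cold buffer, bound label counted by scintillation.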

[33] = species on record: Cavia porcellus; assay: (§5) Compound was tested for % of SK & F 99101H controls on induced Hypothermia at 4 h postdose treatment.; assay type: functional; how it was run: as §1
[34] = species on record: Cavia porcellus; assay: as §5; assay type: functional; how it was run: as §1; remark: listed apart in the source
[35] = biological target: Alpha-2A adrenergic receptor (Homo sapiens, UniProt P08913); assay: Compound was tested for binding affinity against human cloned Alpha-2A adrenergic receptor; how it was run: as §2
[36] = biological target: Beta-2 adrenergic receptor (Homo sapiens, UniProt P07550); assay: Compound was tested for binding affinity against human cloned Beta-2 adrenergic receptor; how it was run: as §2
[37] = species on record: Cavia porcellus; assay: Body temperature drop at SK & F 99101H positive control dose (* p< 0.01 vs vehicle/vehicle controls) in Guinea pig.; assay type: functional
[38] = biological target: T2, Serotonin 1 receptors; 5-HT1B & 5-HT1D (Homo sapiens); settings: Cavia porcellus; remark: listed apart in the source
[39] = biological target: 5-hydroxytryptamine receptor 2C (Homo sapiens, UniProt P28335); assay: Compound was tested for binding affinity against human 5-hydroxytryptamine 2C receptor
How it was run: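 Competition binding against human cloned 5-HT2C receptor expressed in HEK 293 cells. [3H]mesulergine was the radioligand. Incubation in 50 mM Tris-HCl (pH 7.7 at 25 °C) with a range of test concentrations for 30–45 min at 37 °C. Samples were rapidly filtered, washed with ice-cold buffer, and counted by scintillation. pKi is given as mean (SEM, n) or as individual values where n = 2.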

[40] = biological target: Alpha-1A adrenergic receptor (Rattus norvegicus, UniProt P43140); assay: Compound was tested for binding affinity against Alpha-1A adrenergic receptor (rat submaxillary gland); how it was run: as §2
[41] = species on record: Cavia porcellus; assay: Compound was tested for % of SK & F 99101H controls on induced Hypothermia at 24 hr postdose treatment.; assay type: functional; how it was run: as §1
[42] = biological target: D(2) dopamine receptor (Homo sapiens, UniProt P14416); assay: Compound was tested for binding affinity against human cloned Dopamine receptor D2; how it was run: as §4
[43] = biological target: T2, Serotonin 1 receptors; 5-HT1B & 5-HT1D (Homo sapiens); settings: Cavia porcellus; 3.0 mg/kg
[44] = biological target: T2, Serotonin 1 receptors; 5-HT1B & 5-HT1D (Homo sapiens); settings: Cavia porcellus; remark: listed apart in the source
[45] = species on record: Cavia porcellus; assay: Mean maximum temperature drop on SK & F 99101H (-1.22(0.27)) -induced Hypothermia at 8 hr postdose treatment(* p< 0.05 vs SK & F 99101H controls).; assay type: functional; how it was run: as §1
[46] = biological target: Muscarinic acetylcholine receptor M2 (Homo sapiens, UniProt P08172); assay: Compound was tested for binding affinity against human cloned Muscarinic acetylcholine receptor M2; how it was run: as §2
Sequence of Muscarinic acetylcholine receptor M2 (P08172 whole entry): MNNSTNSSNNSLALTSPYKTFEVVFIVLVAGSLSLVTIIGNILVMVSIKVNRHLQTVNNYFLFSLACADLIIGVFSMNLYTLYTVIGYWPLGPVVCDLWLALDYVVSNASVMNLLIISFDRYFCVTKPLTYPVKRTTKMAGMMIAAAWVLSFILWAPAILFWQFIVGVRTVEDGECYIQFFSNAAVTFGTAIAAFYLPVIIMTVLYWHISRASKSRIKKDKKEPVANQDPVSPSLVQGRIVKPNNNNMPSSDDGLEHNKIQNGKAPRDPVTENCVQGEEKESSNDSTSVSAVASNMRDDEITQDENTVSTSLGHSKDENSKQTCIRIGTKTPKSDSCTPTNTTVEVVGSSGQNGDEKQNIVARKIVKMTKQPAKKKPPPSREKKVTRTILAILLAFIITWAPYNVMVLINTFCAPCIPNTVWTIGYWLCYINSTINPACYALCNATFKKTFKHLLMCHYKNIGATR

Sequence of 5-hydroxytryptamine receptor 1D (P28221 whole entry): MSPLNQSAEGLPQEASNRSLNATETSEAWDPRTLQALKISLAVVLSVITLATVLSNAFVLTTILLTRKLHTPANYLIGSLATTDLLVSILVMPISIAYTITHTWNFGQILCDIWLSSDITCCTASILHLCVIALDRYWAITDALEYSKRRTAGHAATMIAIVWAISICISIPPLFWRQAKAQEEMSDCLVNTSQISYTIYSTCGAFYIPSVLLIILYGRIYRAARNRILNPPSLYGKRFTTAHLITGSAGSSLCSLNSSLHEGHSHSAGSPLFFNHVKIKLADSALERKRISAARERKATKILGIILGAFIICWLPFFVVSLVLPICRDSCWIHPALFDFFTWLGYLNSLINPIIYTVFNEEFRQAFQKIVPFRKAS
T1 sequence (P28222 whole entry): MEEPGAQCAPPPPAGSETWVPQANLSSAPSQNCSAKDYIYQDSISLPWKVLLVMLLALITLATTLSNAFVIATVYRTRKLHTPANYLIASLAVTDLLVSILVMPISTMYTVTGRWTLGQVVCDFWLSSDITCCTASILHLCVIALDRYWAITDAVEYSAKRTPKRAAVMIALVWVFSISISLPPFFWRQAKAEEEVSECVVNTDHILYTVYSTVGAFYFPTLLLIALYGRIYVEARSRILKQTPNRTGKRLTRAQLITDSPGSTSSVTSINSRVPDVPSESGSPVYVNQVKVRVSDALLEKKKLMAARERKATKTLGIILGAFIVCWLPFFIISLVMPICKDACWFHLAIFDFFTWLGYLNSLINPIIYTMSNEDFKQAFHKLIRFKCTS
Sequence of 5-hydroxytryptamine receptor 2A (P28223 whole entry): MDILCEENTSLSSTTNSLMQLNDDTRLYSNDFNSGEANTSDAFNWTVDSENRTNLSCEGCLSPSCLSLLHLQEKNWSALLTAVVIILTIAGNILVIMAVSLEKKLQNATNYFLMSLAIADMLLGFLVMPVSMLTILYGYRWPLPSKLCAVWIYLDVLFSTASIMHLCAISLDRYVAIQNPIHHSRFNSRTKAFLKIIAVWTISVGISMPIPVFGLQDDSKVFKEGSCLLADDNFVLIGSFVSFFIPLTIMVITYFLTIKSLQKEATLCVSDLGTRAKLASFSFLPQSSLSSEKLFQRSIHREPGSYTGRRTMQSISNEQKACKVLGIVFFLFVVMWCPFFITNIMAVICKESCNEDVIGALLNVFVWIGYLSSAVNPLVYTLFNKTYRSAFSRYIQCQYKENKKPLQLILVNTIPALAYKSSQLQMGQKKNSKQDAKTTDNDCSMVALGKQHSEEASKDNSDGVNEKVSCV
Sequence of 5-hydroxytryptamine receptor 1E (P28566 whole entry): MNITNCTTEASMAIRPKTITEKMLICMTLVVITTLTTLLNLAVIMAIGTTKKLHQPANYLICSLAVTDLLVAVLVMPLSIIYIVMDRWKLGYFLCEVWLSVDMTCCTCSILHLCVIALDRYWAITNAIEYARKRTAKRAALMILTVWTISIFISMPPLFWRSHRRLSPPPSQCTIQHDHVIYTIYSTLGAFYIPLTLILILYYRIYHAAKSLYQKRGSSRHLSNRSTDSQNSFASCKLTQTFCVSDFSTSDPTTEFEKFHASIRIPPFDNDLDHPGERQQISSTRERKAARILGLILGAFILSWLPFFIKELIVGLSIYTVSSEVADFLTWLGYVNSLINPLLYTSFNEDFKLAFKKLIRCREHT
Sequence of Histamine H1 receptor (P31389 whole entry): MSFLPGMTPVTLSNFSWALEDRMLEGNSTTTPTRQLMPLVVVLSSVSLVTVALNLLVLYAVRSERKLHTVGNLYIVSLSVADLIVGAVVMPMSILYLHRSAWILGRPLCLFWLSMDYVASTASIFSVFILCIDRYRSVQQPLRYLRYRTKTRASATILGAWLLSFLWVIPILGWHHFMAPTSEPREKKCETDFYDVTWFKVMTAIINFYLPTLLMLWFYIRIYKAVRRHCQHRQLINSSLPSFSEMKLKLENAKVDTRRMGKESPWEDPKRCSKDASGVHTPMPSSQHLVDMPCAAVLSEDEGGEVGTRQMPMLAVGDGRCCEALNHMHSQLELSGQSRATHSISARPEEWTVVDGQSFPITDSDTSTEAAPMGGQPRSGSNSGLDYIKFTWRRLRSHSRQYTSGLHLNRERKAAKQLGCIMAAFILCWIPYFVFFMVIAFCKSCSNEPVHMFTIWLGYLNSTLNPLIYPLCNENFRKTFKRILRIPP
Sequence of 5-hydroxytryptamine receptor 1A (P08908 whole entry): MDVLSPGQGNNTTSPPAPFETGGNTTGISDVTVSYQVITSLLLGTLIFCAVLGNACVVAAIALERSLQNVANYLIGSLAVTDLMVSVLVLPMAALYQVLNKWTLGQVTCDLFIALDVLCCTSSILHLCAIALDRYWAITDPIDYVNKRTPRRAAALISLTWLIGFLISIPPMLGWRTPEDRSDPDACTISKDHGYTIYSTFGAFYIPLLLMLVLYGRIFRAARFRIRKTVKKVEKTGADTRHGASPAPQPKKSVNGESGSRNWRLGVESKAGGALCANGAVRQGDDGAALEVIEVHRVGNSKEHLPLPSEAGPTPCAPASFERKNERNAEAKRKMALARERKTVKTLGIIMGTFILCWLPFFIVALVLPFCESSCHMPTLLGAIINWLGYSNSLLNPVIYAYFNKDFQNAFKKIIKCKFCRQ
Sequence of Muscarinic acetylcholine receptor M1 (P11229 whole entry): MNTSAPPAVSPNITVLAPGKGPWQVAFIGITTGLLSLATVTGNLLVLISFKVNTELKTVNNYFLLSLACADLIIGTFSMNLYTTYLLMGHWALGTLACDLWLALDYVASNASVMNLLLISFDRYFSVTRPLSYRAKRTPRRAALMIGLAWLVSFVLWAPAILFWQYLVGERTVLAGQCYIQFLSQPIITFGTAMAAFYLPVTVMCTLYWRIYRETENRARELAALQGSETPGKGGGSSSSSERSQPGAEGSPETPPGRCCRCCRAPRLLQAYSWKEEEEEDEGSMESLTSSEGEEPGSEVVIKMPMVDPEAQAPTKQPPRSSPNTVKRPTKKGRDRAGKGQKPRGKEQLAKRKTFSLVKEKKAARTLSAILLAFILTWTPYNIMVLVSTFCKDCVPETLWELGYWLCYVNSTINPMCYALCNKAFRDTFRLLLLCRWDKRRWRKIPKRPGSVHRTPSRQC
Sequence of Alpha-2B adrenergic receptor (P30545 whole entry): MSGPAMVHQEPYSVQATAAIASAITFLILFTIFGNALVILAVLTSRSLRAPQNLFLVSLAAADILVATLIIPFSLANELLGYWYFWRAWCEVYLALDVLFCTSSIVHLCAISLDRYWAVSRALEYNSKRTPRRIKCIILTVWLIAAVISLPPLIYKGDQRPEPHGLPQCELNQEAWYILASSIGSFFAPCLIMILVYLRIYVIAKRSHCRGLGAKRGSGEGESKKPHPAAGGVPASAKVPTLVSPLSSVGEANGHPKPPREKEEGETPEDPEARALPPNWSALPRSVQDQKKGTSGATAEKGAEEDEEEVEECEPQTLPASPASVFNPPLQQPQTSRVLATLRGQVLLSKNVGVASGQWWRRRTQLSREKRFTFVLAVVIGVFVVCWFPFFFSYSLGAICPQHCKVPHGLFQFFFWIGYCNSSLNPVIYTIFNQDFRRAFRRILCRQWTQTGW
Sequence of 5-hydroxytryptamine receptor 2C (P28335 whole entry): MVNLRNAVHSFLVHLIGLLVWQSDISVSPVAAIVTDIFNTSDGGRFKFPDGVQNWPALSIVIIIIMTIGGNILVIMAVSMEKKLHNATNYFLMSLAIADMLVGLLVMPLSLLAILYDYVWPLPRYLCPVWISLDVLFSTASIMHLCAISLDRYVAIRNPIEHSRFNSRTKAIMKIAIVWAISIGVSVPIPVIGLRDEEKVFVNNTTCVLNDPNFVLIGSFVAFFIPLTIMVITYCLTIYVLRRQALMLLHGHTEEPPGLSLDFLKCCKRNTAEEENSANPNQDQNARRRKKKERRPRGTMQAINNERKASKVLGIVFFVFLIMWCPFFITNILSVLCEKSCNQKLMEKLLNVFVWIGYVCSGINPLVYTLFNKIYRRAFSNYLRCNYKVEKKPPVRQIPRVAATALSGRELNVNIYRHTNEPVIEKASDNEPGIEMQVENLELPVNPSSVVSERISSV
Sequence of Alpha-1B adrenergic receptor (P15823 whole entry): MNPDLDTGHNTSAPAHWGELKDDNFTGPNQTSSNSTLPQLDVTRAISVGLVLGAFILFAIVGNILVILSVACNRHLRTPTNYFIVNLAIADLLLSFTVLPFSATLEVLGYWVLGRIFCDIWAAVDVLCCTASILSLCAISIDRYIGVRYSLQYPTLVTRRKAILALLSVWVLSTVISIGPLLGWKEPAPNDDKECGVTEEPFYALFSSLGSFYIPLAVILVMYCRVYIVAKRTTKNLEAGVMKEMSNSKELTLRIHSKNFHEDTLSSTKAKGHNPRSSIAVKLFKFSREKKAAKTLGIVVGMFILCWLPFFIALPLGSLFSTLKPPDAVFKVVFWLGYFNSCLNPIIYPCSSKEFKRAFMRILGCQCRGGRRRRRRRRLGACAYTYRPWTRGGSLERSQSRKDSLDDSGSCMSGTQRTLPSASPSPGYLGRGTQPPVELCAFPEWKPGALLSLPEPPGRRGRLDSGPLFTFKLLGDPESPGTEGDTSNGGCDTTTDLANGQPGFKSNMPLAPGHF

Cc1nc(-c2ccc(-c3ccc(C(=O)Nc4ccc5c(c4)C4(CCN(C)CC4)CO5)cc3)c(C)c2)no1
pKi [1]: 5.70
[35S]GTPγS binding stimulation [2]: -64%
pKi [3]: 7.50
pKi [4]: 6.00

Cc1cc(C(=O)Nc2ccc(C)c(N3CCN(C)CC3)c2)ccc1Br
pKi [1]: 7.40
pKi [3]: 7.90
pKi [4]: 6.90

Cc1nc(-c2ccc(-c3ccc(C(=O)Nc4ccc5c(c4)N(CCN(C)C)CCO5)cc3)c(C)c2)no1
pKi [1]: 7.70
[35S]GTPγS binding stimulation [2]: 91%
pKi [3]: 8.60
pKi [4]: 8.40

COc1ccc(NC(=O)c2ccc(-c3ccc(-c4noc(C)n4)cc3C)cc2)cc1OCCN(C)C
pKi [1]: 7.50
[35S]GTPγS binding stimulation [2]: 139%

Cc1cc(C(=O)Nc2cccc(N3CCN(C)CC3)c2)ccc1Br
pKi [1]: 6.70
pKi [3]: 6.90
pKi [4]: 6.50

Cc1nc(-c2ccc(-c3ccc(C(=O)Nc4cc5c(c(OCCN(C)C)c4)OCC5)cc3)c(C)c2)no1
pKi [1]: 7.60
[35S]GTPγS binding stimulation [2]: 207%
pKi [3]: 8.80
pKi [4]: 7.30

COc1ccc(NC(=O)c2ccc(-c3ccc(-c4noc(C)n4)cc3C)cc2)cc1CCCN(C)C
pKi [1]: 7.00
[35S]GTPγS binding stimulation [2]: -44%
pKi [3]: 8.50
pKi [4]: 8.20

COc1ccc(NC(=O)c2ccc(Br)c(C)c2)cc1N1CCN(C)CC1
pKi [1]: 7.90
pKi [3]: 8.20
pKi [4]: 6.70

COc1cc2c(cc1OCCN(C)C)N(C(=O)c1ccc(-c3ccc(-c4noc(C)n4)cc3C)cc1)CC2
pKi [1]: 8.30
pKi [3]: 9.30
pKi [4]: 6.50

COc1ccc(NC(=O)c2ccc(-c3ccc(-c4noc(C)n4)cc3C)cc2)cc1NCCN(C)C
pKi [1]: 7.40
[35S]GTPγS binding stimulation [2]: 108%
pKi [3]: 8.60
pKi [4]: 8.30

Cc1nc(-c2ccc(-c3ccc(C(=O)N4CCc5cc6c(cc54)C4(CCN(C)CC4)CO6)cc3)c(C)c2)no1 [SB-224289]
Body temp drop [5]: -0.27 °C
pKi [6]: < 6.00
Control [7]: 85%
Body temp drop [8]: -1.31 °C
Degrees Centigrade [9]: -1.63 °C
Control [10]: 35%
Degrees Centigrade [11]: -1 °C
Body temperature drop [12]: -1.92 °C
Body temperature drop [13]: -0.23 °C
Degrees Centigrade [14]: -1.77 °C
Control [15]: 22%
Body temperature drop [16]: -0.03 °C
Body temp drop [17]: -0.38 °C
pKi [18]: < 6.00
Body temperature drop [19]: -0.05 °C
pKi [20]: < 5.00
Control [21]: 48%
pKi [22]: < 5.50
pKi [23]: < 6.00
pKi [24]: < 5.00
pKi [25]: < 6.00
Simulation [2]: -62%
Control [26]: 93%
pKi [27]: < 6.00
Body temperature drop [28]: -0.03 °C
pKi [29]: < 6.00
pKi [30]: < 6.00
Body temp drop [31]: -1.1 °C
pKi [32]: < 6.00
Control [33]: 43%
Control [34]: 15%
pKi [35]: < 6.00
pKi [36]: < 6.00
Mean maximumtemp drop [37]: -2 °C
Body temp drop [38]: -0.67 °C
pKi [39]: 6.20
pKi [40]: < 6.00
Control [41]: 50%
pKi [42]: < 6.00
Control [43]: 52%
Body temperature drop [44]: -0.12 °C
Body temp drop [45]: -0.53 °C
pKi [4]: 5.80
pKi [46]: < 6.00
